Source: ChEMBL document CHEMBL4680124, “2-Styryl-4-aminoquinazoline derivatives as potent DNA-cleavage, p53-activation and in vivo effective anticancer agents” (Eur J Med Chem, 2020)
pIC50: −log10 of the molar value.

Legend:
Assay type in all cases: functional, cell-based
[1] = system: T-24; assay: Cytotoxicity against human T-24 cells […] assessed as reduction in cell viability preincubated for 48 hrs and measured after 4 hrs by MTT assay
[2] = system: L02; assay: Cytotoxicity against human HL-7702 cells expressing wild type p53 assessed as reduction in cell viability preincubated for 48 hrs and measured after 4 hrs by MTT assay
[3] = system: DU-145; assay: Cytotoxicity against human DU145 cells expressing mutant type p53 assessed as reduction in cell viability preincubated for 48 hrs and measured after 4 hrs by MTT assay
Procedure, shortened: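 MTT assay. Cells grown in DMEM (T24, MGC-803, A549, HL-7702), RPMI-1640 (DU145) or DMEM-F12 (PC-3), each with 10% FBS. Exposed to 1.25–20 µM in medium with 1% DMSO for 48 h, then MTT for 4 h. Formazan dissolved in DMSO and read at 570 nm. Five wells per concentration; means ± SD of independent repeats.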

[4] = system: A549; assay: Cytotoxicity against human A549 cells expressing wild type p53 assessed as reduction in cell viability preincubated for 48 hrs and measured after 4 hrs by MTT assay
[5] = system: MGC-803; assay: Cytotoxicity against human MGC-803 cells expressing mutant type p53 assessed as reduction in cell viability preincubated for 48 hrs and measured after 4 hrs by MTT assay
[6] = system: PC-3; assay: Cytotoxicity against human PC-3 cells assessed as reduction in cell viability preincubated for 48 hrs and measured after 4 hrs by MTT assay

Row | SMILES | pIC50 [1] | pIC50 [2] | pIC50 [3] | pIC50 [4] | pIC50 [5] | pIC50 [6]
1 | COc1ccc(/C=C/c2nc(NCCCCN)c3ccccc3n2)cc1OC | 4.51 | < 4.00 | < 4.00 | < 4.00 | 4.15 | < 4.00
2 | COc1ccc(/C=C/c2nc(NCCN(C(C)C)C(C)C)c3ccccc3n2)cc1OC | 5.19 | < 4.00 | 4.82 | 4.41 | 4.81 | 4.69
3 | NCCCCNc1nc(/C=C/c2ccc([N+](=O)[O-])cc2)nc2ccc(Cl)cc12 | 5.25 | < 4.00 | < 4.00 | 5.00 | 5.04 | < 4.00
4 | CN(C)CCNc1nc(/C=C/c2ccc([N+](=O)[O-])cc2)nc2ccccc12 | 5.05 | 4.75 | 4.80 | 4.47 | 4.84 | 4.29
5 | COc1ccc(/C=C/c2nc(NCCN3CCCCC3)c3cc(Cl)ccc3n2)cc1OC | 5.12 | 4.86 | 4.76 | < 4.00 | 4.87 | 4.67
6 | CCN(CC)CCNc1nc(/C=C/c2ccc([N+](=O)[O-])cc2)nc2ccc(Cl)cc12 | 4.96 | < 4.00 | 4.91 | < 4.00 | 5.15 | < 4.00
7 | CCN(CC)CCCNc1nc(/C=C/c2ccc3c(c2)OCO3)nc2ccccc12 | < 4.00 | < 4.00 | < 4.00 | < 4.00 | < 4.00 | < 4.00
8 | CCN(CC)CCCNc1nc(/C=C/c2ccc([N+](=O)[O-])cc2)nc2ccccc12 | 5.27 | 5.28 | 4.91 | < 4.00 | 5.08 | 4.81
9 | CCN(CC)CCNc1nc(/C=C/c2ccc([N+](=O)[O-])cc2)nc2ccccc12 | < 4.00 | 4.35 | < 4.00 | < 4.00 | < 4.00 | < 4.00
10 | COc1ccc(/C=C/c2nc(NCCCN(C)C)c3cc(Cl)ccc3n2)cc1OC | < 4.00 | < 4.00 | < 4.00 | < 4.00 | < 4.00 | < 4.00
11 | O=[N+]([O-])c1ccc(/C=C/c2nc(NCCN3CCCCC3)c3ccccc3n2)cc1 | 4.44 | < 4.00 | < 4.00 | 4.55 | 4.56 | 4.59
12 | CN(C)CCNc1nc(/C=C/c2ccc([N+](=O)[O-])cc2)nc2ccc(Cl)cc12 | 5.16 | 4.15 | 5.17 | < 4.00 | 5.33 | 5.10
13 | O=[N+]([O-])c1ccc(/C=C/c2nc(NCCN3CCOCC3)c3ccccc3n2)cc1 | < 4.00 | < 4.00 | < 4.00 | < 4.00 | < 4.00 | < 4.00
14 | CN(C)CCNc1nc(/C=C/c2ccc3c(c2)OCO3)nc2ccc(Cl)cc12 | 5.02 | < 4.00 | < 4.00 | < 4.00 | 5.02 | < 4.00
15 | CN(C)CCNc1nc(/C=C/c2ccc3c(c2)OCO3)nc2ccccc12 | 4.18 | 4.24 | < 4.00 | < 4.00 | < 4.00 | < 4.00
16 | COc1ccc(/C=C/c2nc(NCCN(C)C)c3ccccc3n2)cc1OC | < 4.00 | < 4.00 | < 4.00 | < 4.00 | < 4.00 | < 4.00
17 | NCCCCNc1nc(/C=C/c2ccc3c(c2)OCO3)nc2ccccc12 | 4.39 | < 4.00 | < 4.00 | < 4.00 | 4.61 | < 4.00
18 | NCCCCNc1nc(/C=C/c2ccc3c(c2)OCO3)nc2ccc(Cl)cc12 | 5.25 | < 4.00 | 4.30 | 5.01 | 4.99 | < 4.00
19 | CC(C)N(CCNc1nc(/C=C/c2ccc([N+](=O)[O-])cc2)nc2ccc(Cl)cc12)C(C)C | 4.25 | < 4.00 | < 4.00 | < 4.00 | 4.76 | < 4.00
20 | COc1ccc(/C=C/c2nc(NCCCCN)c3cc(Cl)ccc3n2)cc1OC | 5.11 | < 4.00 | 4.70 | 4.30 | 4.85 | < 4.00
21 | CN(C)CCCNc1nc(/C=C/c2ccc([N+](=O)[O-])cc2)nc2ccc(Cl)cc12 | 5.13 | < 4.00 | 5.07 | 4.80 | 5.18 | 5.27

Row | SMILES | pIC50 [1] | pIC50 [2] | pIC50 [3] | pIC50 [4] | pIC50 [5] | pIC50 [6]
22 | COc1ccc(/C=C/c2nc(NCCN3CCCCC3)c3ccccc3n2)cc1OC | 4.98 | 4.70 | 4.14 | 4.08 | 4.48 | 4.10
23 | CC(C)N(CCNc1nc(/C=C/c2ccc([N+](=O)[O-])cc2)nc2ccccc12)C(C)C | 4.85 | 5.05 | < 4.00 | < 4.00 | 4.54 | < 4.00
24 | COc1ccc(/C=C/c2nc(NCCN3CCOCC3)c3cc(Cl)ccc3n2)cc1OC | 4.04 | < 4.00 | < 4.00 | < 4.00 | < 4.00 | < 4.00
25 | CN(C)CCCNc1nc(/C=C/c2ccc3c(c2)OCO3)nc2ccccc12 | 5.06 | 4.84 | 4.60 | < 4.00 | 4.86 | < 4.00
26 | CN(C)CCCNc1nc(/C=C/c2ccc3c(c2)OCO3)nc2ccc(Cl)cc12 | 5.09 | < 4.00 | < 4.00 | < 4.00 | 4.76 | < 4.00
27 | CCN(CC)CCCNc1nc(/C=C/c2ccc(OC)c(OC)c2)nc2ccc(Cl)cc12 | 5.45 | 5.29 | 5.27 | < 4.00 | 5.07 | 5.20
28 | C(=C\c1nc(NCCN2CCOCC2)c2ccccc2n1)/c1ccc2c(c1)OCO2 | < 4.00 | < 4.00 | < 4.00 | < 4.00 | < 4.00 | < 4.00
29 | O=[N+]([O-])c1ccc(/C=C/c2nc(NCCN3CCCCC3)c3cc(Cl)ccc3n2)cc1 | 4.46 | < 4.00 | < 4.00 | 4.39 | 4.70 | < 4.00
30 | CCN(CC)CCNc1nc(/C=C/c2ccc(OC)c(OC)c2)nc2ccccc12 | 4.52 | < 4.00 | 4.50 | < 4.00 | < 4.00 | 4.30
31 | CCN(CC)CCNc1nc(/C=C/c2ccc3c(c2)OCO3)nc2ccc(Cl)cc12 | 5.09 | 4.80 | 5.12 | < 4.00 | 4.95 | 4.85
32 | COc1ccc(/C=C/c2nc(NCCN3CCOCC3)c3ccccc3n2)cc1OC | < 4.00 | < 4.00 | < 4.00 | < 4.00 | < 4.00 | < 4.00
33 | CCN(CC)CCCNc1nc(/C=C/c2ccc(OC)c(OC)c2)nc2ccccc12 | < 4.00 | < 4.00 | < 4.00 | < 4.00 | < 4.00 | < 4.00
34 | CC(C)N(CCNc1nc(/C=C/c2ccc3c(c2)OCO3)nc2ccccc12)C(C)C | 4.76 | 4.67 | < 4.00 | < 4.00 | 4.95 | < 4.00
35 | CC(C)N(CCNc1nc(/C=C/c2ccc3c(c2)OCO3)nc2ccc(Cl)cc12)C(C)C | 5.13 | < 4.00 | 5.06 | < 4.00 | 5.07 | 4.98
36 | CCN(CC)CCNc1nc(/C=C/c2ccc3c(c2)OCO3)nc2ccccc12 | 5.06 | 4.68 | 4.79 | 4.33 | 5.01 | 4.47
37 | CCN(CC)CCCNc1nc(/C=C/c2ccc3c(c2)OCO3)nc2ccc(Cl)cc12 | 5.01 | < 4.00 | < 4.00 | < 4.00 | 4.89 | < 4.00
38 | CCN(CC)CCCNc1nc(/C=C/c2ccc([N+](=O)[O-])cc2)nc2ccc(Cl)cc12 | 5.15 | 4.82 | 5.09 | 4.12 | 5.13 | 5.16
39 | CN(C)CCCNc1nc(/C=C/c2ccc([N+](=O)[O-])cc2)nc2ccccc12 | 5.04 | 4.67 | 4.61 | 4.23 | 4.80 | < 4.00
40 | Clc1ccc2nc(/C=C/c3ccc4c(c3)OCO4)nc(NCCN3CCCCC3)c2c1 | 5.04 | < 4.00 | < 4.00 | < 4.00 | 4.83 | < 4.00
41 | CCN(CC)CCNc1nc(/C=C/c2ccc(OC)c(OC)c2)nc2ccc(Cl)cc12 | 4.91 | 4.04 | < 4.00 | < 4.00 | 4.78 | < 4.00
42 | Clc1ccc2nc(/C=C/c3ccc4c(c3)OCO4)nc(NCCN3CCOCC3)c2c1 | 4.42 | < 4.00 | < 4.00 | < 4.00 | < 4.00 | < 4.00
